1 compound from ChEMBL document CHEMBL3739259, “Defining Key Structural Determinants for the Pro-osteogenic Activity of Flavonoids” (J Nat Prod, 2015) can be followed below.

Data set [1] is described as follows: Induction of osteogenic differentiation in human MSC assessed as increase in ALP activity at 10 uM using p-NPP as substrate after 9 days by colorimetric method relative to control. In kind it is functional. The essentials: (§1)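 ALP read on day 9 in passage-3 bone-marrow hMSCs cultured at high density in Os.D medium. Compound (1, 5 or 10 μM, 0.1% v/v DMSO final) was re-applied on days 0, 3 and 6. Colorimetric p-nitrophenyl phosphate method, normalised to time and cell number (pNP/min/20,000 cells). Expressed as % of untreated control; three independent triplicate experiments; one-way ANOVA versus vehicle.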

Data set [2] can be described thus: Cytotoxicity against human MSC assessed as cell viability at 5 uM treated for 6 days measured on day 7 by alamar blue assay (reference value: 98%). As to conditions: MSC cells, read-out: Activity. On the technique in general: The colour change of resazurin is a common sign of viable cells or microbes.
A short description of data set [3]: Cytotoxicity against human MSC assessed as cell viability at 1 uM treated for 6 days measured on day 7 by alamar blue assay (reference value: 98%). As to conditions: MSC cells, read-out: Activity.
Data set [4] is described as follows: Cytotoxicity against human MSC assessed as decrease in cell number at 10 uM after 9 days by methylene blue staining based microscopy relative to control. The settings on record: 216 h. The essentials: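 Passage-3 bone-marrow hMSCs, high density in Os.D medium, dosed with 1, 5 or 10 μM compound (0.1% v/v DMSO final) on days 0, 3 and 6 with medium changes. Cell number measured on day 9 by methylene blue proliferation assay. Expressed as % of untreated control; three independent triplicate experiments, mean ± SEM, one-way ANOVA versus vehicle.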

The nature of data set [5]: Cytotoxicity against human MSC assessed as cell viability at 1 uM measured on day 1 by alamar blue assay (reference value: […] +/- 1%). The settings on record: MSC cells, read-out: Activity.
The test system of a further data set is MSC. Kind of data set: Induction of osteogenic differentiation in human MSC assessed as increase in ALP activity using p-NPP as substrate after 9 days by colorimetric method. In kind it is functional. Put shortly: as §1
Data set [6] can be described thus: Cytotoxicity against human MSC assessed as cell viability at 5 uM treated for 3 days measured on day 4 by alamar blue assay (reference value: 100 +/- 1%). As to conditions: MSC cells, read-out: Activity.
The nature of data set [7]: Cytotoxicity against human MSC assessed as cell viability at 10 uM treated for 3 days measured on day 4 by alamar blue assay (reference value: 100 +/- 1%). As to conditions: MSC cells, read-out: Activity.
Data set [8] is described as follows: Cytotoxicity against human MSC assessed as cell viability at 10 uM treated for 6 days measured on day 7 by alamar blue assay (reference value: 98%). The settings on record: MSC cells, read-out: Activity.
The nature of data set [9]: Cytotoxicity against human MSC assessed as cell viability at 10 uM after 24 hrs measured on day 1 by alamar blue assay (reference value: […] +/- 1%). The settings on record: MSC cells, read-out: Activity.
The nature of data set [10]: Cytotoxicity against human MSC assessed as cell viability at 5 uM after 24 hrs measured on day 1 by alamar blue assay (reference value: […] +/- 1%). As to conditions: MSC cells, read-out: Activity.
The nature of data set [11]: Induction of osteogenic differentiation in human MSC assessed as increase in ALP activity at 1 uM using p-NPP as substrate after 9 days by colorimetric method relative to control. The data set is classed as functional. Put shortly:
as §1

A short description of data set [12]: Induction of osteogenic differentiation in human MSC assessed as increase in ALP activity at 5 uM using p-NPP as substrate after 9 days by colorimetric method relative to control. The data set is classed as functional. The essentials:
as §1

The nature of data set [13]: Induction of matrix mineralization in human MSC assessed as increase in calcium deposition across cell monolayer at 10 uM after 20 days by Alizarin red S staining based microscopy relative to control. In kind it is functional.
A short description of data set [14]: Cytotoxicity against human MSC assessed as cell viability at 1 uM treated for 3 days measured on day 4 by alamar blue assay (reference value: 100 +/- 1%). The settings on record: MSC cells, read-out: Activity.

As for `COc1ccc(-c2oc3cc(O)cc(O)c3c(=O)c2O)cc1` [KAEMPFERIDE], the Activity was 281% in data set [1]; “Non-toxic” in [4]; “Dose-dependent effect” in the data set with MSC; 143% in data set [11]; 237% in data set [12]. In addition, in data set [2], the viability at 144 h, 5 µM was found to be 98%. The viability at 144 h, 1 µM in data set [3] is 97%. The viability at 1 day, 1 µM in data set [5] was found to be 112%. In addition, the viability at 72 h, 5 µM in [6] is 95%. The viability at 72 h, 10 µM in data set [7] came out at 95%. In [8], the viability at 144 h, 10 µM stood at 99%. Also, the viability at 24 h, 10 µM in [9] amounted to 111%. Besides, in data set [10], the viability at 24 h, 5 µM worked out at 112%. Also, the “fold change (FC)” value in [13] is given as 3.17. Besides, in data set [14], the viability at 72 h, 1 µM amounted to 95%.
